In ChEMBL document CHEMBL1152671, “Structure-activity relationship studies of manzamine A: amidation of positions 6 and 8 of the beta-carboline moiety” (Bioorg Med Chem, 2009):
≈ marks a conversion by molar mass, not a printed value. Calls of active or inactive are those of the source.

Tests used:
Candida albicans [1] = assay: Antifungal activity against Candida albicans by modified NCCLS method; format: functional, organism-based
[2] = system: Mycobacterium intracellulare; assay: Antibacterial activity against Mycobacterium intracellular by alamar blue assay; format: functional, organism-based
Plasmodium falciparum [3] = assay: Antimalarial activity against chloroquine-sensitive Plasmodium falciparum D6 infected in African green monkey (Cercopithecus aethiops) Vero cells assessed as parasite LDH activity after 72 hrs; format: functional, organism-based
Mus musculus = assay: Toxicity in Swiss Webster mice (Mus musculus) infected with Plasmodium berghei NK65 at 30 mg/kg, perorally QD for 3 consecutive days administered 2 hrs after infection; format: organism-based; set-up: dose 30 mg/kg, route oral; conditions: in vivo, po
In short: (§1)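 Male Swiss Webster mice, 18–20 g, inoculated intraperitoneally with 2 × 10⁷ P. berghei NK-65 parasitized red blood cells taken from a donor mouse. Groups of 5 mice were dosed orally about 2 h post-infection, once daily on […], at 3.3, 10 or 30 mg/kg. Controls were vehicle and chloroquine 10 mg/kg. Mice were observed after each dose for toxicity signs. Parasitemia was read on Giemsa-stained tail-blood smears, with suppression on days 5 and 7 and cure defined as no parasitemia to day 28.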

Cryptococcus neoformans [4] = assay: Antifungal activity against Cryptococcus neoformans after 24 hrs by alamar blue assay; format: functional
Aspergillus fumigatus [5] = system: Aspergillus fumigatus
Plasmodium falciparum [6] = assay: Antimalarial activity against chloroquine-resistant Plasmodium falciparum W2 infected in African green monkey (Cercopithecus aethiops) (Cercopithecus aethiops) Vero cells assessed as parasite LDH activity after 72 hrs; format: functional, organism-based
Plasmodium berghei = assay: Antimalarial activity against Plasmodium berghei NK65 infected in Swiss Webster mice (Mus musculus) assessed as inhibition of parasitaemia at 30 mg/kg, perorally daily for 3 consecutive days administered 2 hrs after infection measured on day 28 post infection; format: functional; conditions: route oral; in short: as §1
Escherichia coli = assay: Antibacterial activity against Escherichia coli by modified NCCLS method; format: functional, organism-based
[7] = system: Mycobacterium intracellulare; assay: Antibacterial activity against Mycobacterium intracellular after 24 hrs by alamar blue assay; format: functional
Aspergillus fumigatus [8] = assay: Antifungal activity against Aspergillus fumigatus by modified NCCLS method; format: functional, organism-based
Vero = assay: Cytotoxicity against african green monkey Vero cells up to 470 nM by neutral red assay; format: cell-based; conditions: chlorocebus sabaeus
Pseudomonas aeruginosa = assay: Antibacterial activity against Pseudomonas aeruginosa by modified NCCLS method; format: functional, organism-based
Candida albicans [9] = system: Candida albicans
Cryptococcus neoformans [10] = assay: Antifungal activity against Cryptococcus neoformans by modified NCCLS method; format: functional, organism-based
Candida albicans [11] = assay: Antifungal activity against Candida albicans after 24 hrs by alamar blue assay
Aspergillus fumigatus [12] = assay: Antifungal activity against Aspergillus fumigatus after 24 hrs by alamar blue assay
[13] = Therapeutic index, ratio of TC50 for african green monkey (Cercopithecus aethiops) Vero cells to IC50 for chloroquine-resistant Plasmodium falciparum W2 infected in african green monkey (Cercopithecus aethiops) Vero cells; format: cell-based; conditions: read-out: TI
[14] = Therapeutic index, ratio of TC50 for african green monkey (Cercopithecus aethiops) Vero cells to IC50 for chloroquine-sensitive Plasmodium falciparum D6 infected in african green monkey (Cercopithecus aethiops) Vero cells; format: cell-based; conditions: read-out: TI
[15] = Cryptococcus neoformans, read-out: IC50
[16] = Candida albicans, read-out: IC50

Compound: O=C(Nc1ccc2[nH]c3c(C4=C[C@@]5(O)CC/C=C\CCCCN6CC[C@@H]4[C@]4(C[C@@H]7/C=C\CCCCN7[C@H]45)C6)nccc3c2c1)C1CCCCC1 [6-CYCLOHEXAMIDOMANZAMINE A]
- IC50 (Candida albicans [1]): Not Active
- IC50 [2]: 1260 nM
- IC50 (Plasmodium falciparum [3]): 34 nM
- Activity (Mus musculus): Non-toxic
- MIC (Cryptococcus neoformans [4]): inactive
- MIC (Aspergillus fumigatus [5]): inactive
- IC50 (Plasmodium falciparum [6]): 53 nM
- inhibition in vivo at 30 mg/kg (Plasmodium berghei): 24%
- Activity (Escherichia coli): inactive
- MIC [7]: 1.86 µM (≈ 1.25 µg/mL)
- IC50 (Aspergillus fumigatus [8]): Not Active
- Activity (Vero): Non-toxic
- Activity (Pseudomonas aeruginosa): inactive
- MIC (Candida albicans [9]): inactive
- IC50 (Cryptococcus neoformans [10]; [15]): 22300 nM

Compound: CCCCCC(=O)Nc1cccc2c1[nH]c1c(C3=C[C@@]4(O)CC/C=C\CCCCN5CC[C@@H]3[C@]3(C[C@@H]6/C=C\CCCCN6[C@H]34)C5)nccc12 [8-N-HEXAMIDOMANZAMINE A]
- IC50 (Candida albicans [1]): Not Active
- IC50 [2]: 30 nM
- IC50 (Plasmodium falciparum [3]): 32 nM
- Activity (Mus musculus): Non-toxic
- MIC (Cryptococcus neoformans [4]): inactive
- MIC (Aspergillus fumigatus [5]): inactive
- IC50 (Plasmodium falciparum [6]): 65 nM
- inhibition in vivo at 30 mg/kg (Plasmodium berghei): 62%
- Activity (Escherichia coli): inactive
- MIC [7]: 0.468 µM (≈ 0.31 µg/mL)
- IC50 (Aspergillus fumigatus [8]): Not Active
- Activity (Vero): Non-toxic
- Activity (Pseudomonas aeruginosa): inactive
- MIC (Candida albicans [9]): inactive
- IC50 (Cryptococcus neoformans [10]; [15]): 3780 nM

Compound: CCCCCCC(=O)Nc1cccc2c1[nH]c1c(C3=C[C@@]4(O)CC/C=C\CCCCN5CC[C@@H]3[C@]3(C[C@@H]6/C=C\CCCCN6[C@H]34)C5)nccc12 [8-N-OCTAMIDOMANZAMINE A]
- IC50 (Candida albicans [1]): Not Active
- IC50 [2]: 508 nM
- IC50 (Plasmodium falciparum [3]): 55 nM
- MIC (Cryptococcus neoformans [4]): 29 µM (≈ 19.6 µg/mL)
- MIC (Aspergillus fumigatus [5]): inactive
- IC50 (Plasmodium falciparum [6]): 43 nM
- Activity (Escherichia coli): inactive
- MIC [7]: 1.81 µM (≈ 1.23 µg/mL)
- IC50 (Aspergillus fumigatus [8]): Not Active
- Activity (Vero): Non-toxic
- Activity (Pseudomonas aeruginosa): inactive
- MIC (Candida albicans [9]): inactive
- IC50 (Cryptococcus neoformans [10]; [15]): 1010 nM

Compound: CCCCC(=O)Nc1cccc2c1[nH]c1c(C3=C[C@@]4(O)CC/C=C\CCCCN5CC[C@@H]3[C@]3(C[C@@H]6/C=C\CCCCN6[C@H]34)C5)nccc12 [8-N-PENTAMIDOMANZAMINE A]
- IC50 (Candida albicans [1]): Not Active
- IC50 [2]: 695 nM
- IC50 (Plasmodium falciparum [3]): 53 nM
- MIC (Cryptococcus neoformans [4]): inactive
- MIC (Aspergillus fumigatus [5]): inactive
- IC50 (Plasmodium falciparum [6]): 49 nM
- Activity (Escherichia coli): inactive
- MIC [7]: 0.973 µM (≈ 0.63 µg/mL)
- IC50 (Aspergillus fumigatus [8]): Not Active
- Activity (Vero): Non-toxic
- Activity (Pseudomonas aeruginosa): inactive
- MIC (Candida albicans [9]): inactive
- IC50 (Cryptococcus neoformans [10]; [15]): 4630 nM

Compound: CC(C)(C)C(=O)Nc1cccc2c1[nH]c1c(C3=C[C@@]4(O)CC/C=C\CCCCN5CC[C@@H]3[C@]3(C[C@@H]6/C=C\CCCCN6[C@H]34)C5)nccc12 [8-PIVALAMIDOMANZAMINE A]
- IC50 (Candida albicans [1]): Not Active
- IC50 [2]: 540 nM
- IC50 (Plasmodium falciparum [3]): 170 nM
- MIC (Cryptococcus neoformans [4]): inactive
- MIC (Aspergillus fumigatus [5]): inactive
- IC50 (Plasmodium falciparum [6]): 232 nM
- Activity (Escherichia coli): inactive
- MIC [7]: 0.973 µM (≈ 0.63 µg/mL)
- IC50 (Aspergillus fumigatus [8]): Not Active
- Activity (Vero): Non-toxic
- Activity (Pseudomonas aeruginosa): inactive
- MIC (Candida albicans [9]): inactive
- IC50 (Cryptococcus neoformans [10]): Not Active

Compound: C[C@@H]1[C@H](O)[C@@H](C)/C=C/C=C/C=C/C=C/C=C/C=C/C=C/[C@H](O[C@@H]2O[C@H](C)[C@@H](O)[C@H](N)[C@@H]2O)C[C@@H]2O[C@](O)(C[C@@H](O)C[C@@H](O)[C@H](O)CC[C@@H](O)C[C@@H](O)CC(=O)O[C@H]1C)C[C@H](O)[C@H]2C(=O)O [AMPHOTERICIN B]
- IC50 (Candida albicans [1]; [16]): 487 nM
- MIC (Cryptococcus neoformans [4]): 2.71 µM (≈ 2.5 µg/mL)
- MIC (Candida albicans [11]): 1.35 µM (≈ 1.25 µg/mL)
- IC50 (Aspergillus fumigatus [8]; Aspergillus fumigatus, read-out: IC50): 1620 nM
- MIC (Aspergillus fumigatus [12]): 2.7 µM (≈ 2.5 µg/mL)
- IC50 (Cryptococcus neoformans [10]; [15]): 920 nM

Compound: O[C@]12C=C(c3nccc4c3[nH]c3ccccc34)[C@@H]3CCN(CCCC/C=C\CC1)C[C@@]31C[C@@H]3/C=C\CCCCN3[C@H]12 [MANZAMINE A]
- IC50 (Candida albicans [1]; [16]): 3660 nM
- selectivity ratio [13]: 25
- IC50 (Plasmodium falciparum [3]): 8 nM
- IC50 (Plasmodium falciparum [6]): 11 nM
- MIC (Candida albicans [9]): inactive
- selectivity ratio [14]: 44
- IC50 (Cryptococcus neoformans [10]; [15]): 1850 nM
